Values joined by “and” are separate entries in the source; they are usually repeats but may differ in a detail not shown here. Identical values can stand only once. Active and inactive are the calls of the source. The calls are words filed in the database; no cut-off is given here.
test system: Vaccinia virus; assay: Antiviral activity against Vaccinia virus strain Elstree was evaluated in african green monkey kidney; assay type: functional, Orthopoxvirus vaccinia; details: not given

Compound	ED50 [mM]
Cl.Nc1nc(=O)n([C@@H]2O[C@H](CO)[C@@H](O)[C@H]2O)cc1F	5e-08
N.Nc1nc(=O)n([C@@H]2O[C@@H]3CO[PH](O)(O)O[C@H]3[C@H]2O)cc1Br	5
N.Nc1nc(=O)n([C@@H]2O[C@@H]3CO[PH](O)(O)O[C@H]3[C@H]2O)cc1I	> 5
Nc1nc(=O)[nH]cc1F [FLUCYTOSINE]	> 5

test system: P388; assay: In vitro antitumor activity against P388 cell line in mice.; assay type: functional, Mus musculus; details: not given
Method in brief: (§1)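 Cells at 1 × 10⁶ cells/mL were incubated with filter-sterilized compound in growth medium, in duplicate, at log concentrations from 1 × 10⁻⁹ to 1 × 10⁻⁴ M. After 48 h at 37 °C, Coulter counts were taken and growth was expressed as a percentage of untreated controls. ID₅₀ is the concentration giving 50% growth inhibition.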

Compound	ID50 [mM]
Cl.Nc1nc(=O)n([C@@H]2O[C@H](CO)[C@@H](O)[C@H]2O)cc1F	0.003

test system: P388; assay: In vitro antitumor activity against P388 cell line in mice; B indicates inactive at 10e-1 mmol/L; assay type: functional, cell-based; details: Mus musculus; method in brief: as §1

Compound	ID50
N.Nc1nc(=O)n([C@@H]2O[C@@H]3CO[PH](O)(O)O[C@H]3[C@H]2O)cc1Br	inactive
N.Nc1nc(=O)n([C@@H]2O[C@@H]3CO[PH](O)(O)O[C@H]3[C@H]2O)cc1I	inactive
Nc1nc(=O)[nH]cc1F [FLUCYTOSINE]	inactive

test system: Human respirovirus 3; assay: Antiviral activity against Para influenza virus type 3 strain C243 was evaluated in african green monkey kidney; assay type: functional; details: not given

Compound	ED50 [mM]
Cl.Nc1nc(=O)n([C@@H]2O[C@H](CO)[C@@H](O)[C@H]2O)cc1F	0.13
N.Nc1nc(=O)n([C@@H]2O[C@@H]3CO[PH](O)(O)O[C@H]3[C@H]2O)cc1Br	> 5
N.Nc1nc(=O)n([C@@H]2O[C@@H]3CO[PH](O)(O)O[C@H]3[C@H]2O)cc1I	> 5
Nc1nc(=O)[nH]cc1F [FLUCYTOSINE]	> 5

test system: L1210; assay: In vitro antitumor activity against L1210 cell line in mice; B indicates inactive at 10e-1 mmol/L; assay type: functional, cell-based; details: Mus musculus; method in brief: as §1

Compound	ID50
N.Nc1nc(=O)n([C@@H]2O[C@@H]3CO[PH](O)(O)O[C@H]3[C@H]2O)cc1Br	inactive
N.Nc1nc(=O)n([C@@H]2O[C@@H]3CO[PH](O)(O)O[C@H]3[C@H]2O)cc1I	inactive
Nc1nc(=O)[nH]cc1F [FLUCYTOSINE]	inactive

test system: Vesicular stomatitis virus; assay: Antiviral activity against Vesicular stomatitis virus strain indiana was evaluated in african green monkey kidney; assay type: functional; details: not given
Method in brief: (§2)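 Confluent Vero monolayers (4 × 10⁴ cells/well, EMEM with 10% heat-inactivated newborn bovine serum, 24 h at 37 °C, 5% CO₂) were infected per well with Cox B1 200, Reo 3 470 or VSV 2 TCID₅₀ units. After 30 min adsorption, compound was added at seven 0.5-log steps, final 5 × 10⁻⁶ to 5 × 10⁻³ M, in duplicate wells. CPE was scored microscopically 0–4 at 72 h to give VR, and ED₅₀ was checked on crystal-violet-stained plates.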

Compound	ED50 [mM]
N.Nc1nc(=O)n([C@@H]2O[C@@H]3CO[PH](O)(O)O[C@H]3[C@H]2O)cc1Br	> 5
N.Nc1nc(=O)n([C@@H]2O[C@@H]3CO[PH](O)(O)O[C@H]3[C@H]2O)cc1I	> 5

test system: Vesicular stomatitis virus; assay: In vitro antiviral activity against Vesicular stomatitis virus strain indiana was evaluated in african green monkey kidney; assay type: functional; details: not given; method in brief: as §2

Compound	Virus rating
N.Nc1nc(=O)n([C@@H]2O[C@@H]3CO[PH](O)(O)O[C@H]3[C@H]2O)cc1Br	0
N.Nc1nc(=O)n([C@@H]2O[C@@H]3CO[PH](O)(O)O[C@H]3[C@H]2O)cc1I	0.2

test system: Human alphaherpesvirus 1; assay: In vitro antiviral activity against Herpes simplex virus -1 strain KOS was evaluated in african green monkey kidney; assay type: functional; details: not given

Compound	Virus rating
Cl.Nc1nc(=O)n([C@@H]2O[C@H](CO)[C@@H](O)[C@H]2O)cc1F	1
N.Nc1nc(=O)n([C@@H]2O[C@@H]3CO[PH](O)(O)O[C@H]3[C@H]2O)cc1Br	0.1
N.Nc1nc(=O)n([C@@H]2O[C@@H]3CO[PH](O)(O)O[C@H]3[C@H]2O)cc1I	0
Nc1nc(=O)[nH]cc1F [FLUCYTOSINE]	0

test system: Coxsackievirus B1; assay: Antiviral activity against Coxsackie B1 strain HA 201468 was evaluated in african green monkey kidney; assay type: functional; details: not given; method in brief: as §2

Compound	ED50 [mM]
N.Nc1nc(=O)n([C@@H]2O[C@@H]3CO[PH](O)(O)O[C@H]3[C@H]2O)cc1Br	> 5
N.Nc1nc(=O)n([C@@H]2O[C@@H]3CO[PH](O)(O)O[C@H]3[C@H]2O)cc1I	> 5

test system: Human alphaherpesvirus 1; assay: Antiviral activity against Herpes simplex virus -1 strain KOS was evaluated in african green monkey kidney; assay type: functional; details: not given

Compound	ED50 [mM]
Cl.Nc1nc(=O)n([C@@H]2O[C@H](CO)[C@@H](O)[C@H]2O)cc1F	0.02
N.Nc1nc(=O)n([C@@H]2O[C@@H]3CO[PH](O)(O)O[C@H]3[C@H]2O)cc1Br	> 5
N.Nc1nc(=O)n([C@@H]2O[C@@H]3CO[PH](O)(O)O[C@H]3[C@H]2O)cc1I	> 5
Nc1nc(=O)[nH]cc1F [FLUCYTOSINE]	> 5

test system: Human alphaherpesvirus 2; assay: In vitro antiviral activity against Herpes simplex virus -2 strain MS was evaluated in african green monkey kidney; assay type: functional; details: not given

Compound	Virus rating
Cl.Nc1nc(=O)n([C@@H]2O[C@H](CO)[C@@H](O)[C@H]2O)cc1F	2.1
N.Nc1nc(=O)n([C@@H]2O[C@@H]3CO[PH](O)(O)O[C@H]3[C@H]2O)cc1Br	0.2
N.Nc1nc(=O)n([C@@H]2O[C@@H]3CO[PH](O)(O)O[C@H]3[C@H]2O)cc1I	0
Nc1nc(=O)[nH]cc1F [FLUCYTOSINE]	0.5

test system: L1210; assay: In vitro antitumor activity against L1210 cell line in mice.; assay type: functional, Mus musculus; details: not given; method in brief: as §1

Compound	ID50 [mM]
Cl.Nc1nc(=O)n([C@@H]2O[C@H](CO)[C@@H](O)[C@H]2O)cc1F	0.0026

test system: Human alphaherpesvirus 2; assay: Antiviral activity against Herpes simplex virus -2 strain MS was evaluated in african green monkey kidney; assay type: functional; details: not given

Compound	ED50 [mM]
Cl.Nc1nc(=O)n([C@@H]2O[C@H](CO)[C@@H](O)[C@H]2O)cc1F	< 0.0005
N.Nc1nc(=O)n([C@@H]2O[C@@H]3CO[PH](O)(O)O[C@H]3[C@H]2O)cc1Br	5
N.Nc1nc(=O)n([C@@H]2O[C@@H]3CO[PH](O)(O)O[C@H]3[C@H]2O)cc1I	> 5
Nc1nc(=O)[nH]cc1F [FLUCYTOSINE]	> 5

test system: Coxsackievirus B1; assay: In vitro antiviral activity against Coxsackie B1 strain HA 201468 was evaluated in african green monkey kidney; assay type: functional; details: not given; method in brief: as §2

Compound	Virus rating
N.Nc1nc(=O)n([C@@H]2O[C@@H]3CO[PH](O)(O)O[C@H]3[C@H]2O)cc1Br	0
N.Nc1nc(=O)n([C@@H]2O[C@@H]3CO[PH](O)(O)O[C@H]3[C@H]2O)cc1I	0

test system: Mammalian orthoreovirus 3; assay: Antiviral activity against Reovirus type 3 strain Abney was evaluated in african green monkey kidney; assay type: functional; details: not given; method in brief: as §2

Compound	ED50 [mM]
N.Nc1nc(=O)n([C@@H]2O[C@@H]3CO[PH](O)(O)O[C@H]3[C@H]2O)cc1Br	> 5
N.Nc1nc(=O)n([C@@H]2O[C@@H]3CO[PH](O)(O)O[C@H]3[C@H]2O)cc1I	> 5

test system: Human respirovirus 3; assay: In vitro antiviral activity against Para influenza virus type 3 strain C243 was evaluated in african green monkey kidney; assay type: functional; details: not given

Compound	Virus rating
Cl.Nc1nc(=O)n([C@@H]2O[C@H](CO)[C@@H](O)[C@H]2O)cc1F	0.8
N.Nc1nc(=O)n([C@@H]2O[C@@H]3CO[PH](O)(O)O[C@H]3[C@H]2O)cc1Br	0
N.Nc1nc(=O)n([C@@H]2O[C@@H]3CO[PH](O)(O)O[C@H]3[C@H]2O)cc1I	0
Nc1nc(=O)[nH]cc1F [FLUCYTOSINE]	0.4

test system: Vero; assay: In vitro cytotoxicity against Vero cells.; assay type: functional, Chlorocebus sabaeus; details: not given

Compound	Cytotoxicity
N.Nc1nc(=O)n([C@@H]2O[C@@H]3CO[PH](O)(O)O[C@H]3[C@H]2O)cc1Br	2 mM l-1 and 5 mM l-1
N.Nc1nc(=O)n([C@@H]2O[C@@H]3CO[PH](O)(O)O[C@H]3[C@H]2O)cc1I	2 mM l-1 and 5 mM l-1
Nc1nc(=O)[nH]cc1F [FLUCYTOSINE]	5 mM

test system: Mammalian orthoreovirus 3; assay: In vitro antiviral activity against Reovirus type 3 strain Abney was evaluated in african green monkey kidney; assay type: functional; details: not given; method in brief: as §2

Compound	Virus rating
N.Nc1nc(=O)n([C@@H]2O[C@@H]3CO[PH](O)(O)O[C@H]3[C@H]2O)cc1Br	0
N.Nc1nc(=O)n([C@@H]2O[C@@H]3CO[PH](O)(O)O[C@H]3[C@H]2O)cc1I	0

test system: Vaccinia virus; assay: In vitro antiviral activity against Vaccinia virus strain Elstree was evaluated in african green monkey kidney; assay type: functional, Orthopoxvirus vaccinia; details: not given

Compound	Virus rating
Cl.Nc1nc(=O)n([C@@H]2O[C@H](CO)[C@@H](O)[C@H]2O)cc1F	1.3
N.Nc1nc(=O)n([C@@H]2O[C@@H]3CO[PH](O)(O)O[C@H]3[C@H]2O)cc1Br	0.1
N.Nc1nc(=O)n([C@@H]2O[C@@H]3CO[PH](O)(O)O[C@H]3[C@H]2O)cc1I	0
Nc1nc(=O)[nH]cc1F [FLUCYTOSINE]	0

From ChEMBL document CHEMBL1122970, “Synthesis and antitumor and antiviral activities of a series of 1-beta-D-ribofuranosyl-5-halocytosine (5-halocytidine) cyclic 3',5'-monophosphates” (1985)
